Screens: PubChem BioAssay, Sanford-Burnham Center for Chemical Genomics
An excerpt weighted towards active compounds, which were near 1.5% of everything screened.
APJ antagonist: blocks the human apelin receptor APJ | CHO-K1 APJ beta-arrestin complementation, luminescence | inhibition, % at 20 µM | 330,000 tested, 0.32% active;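 active = inhibition above about 40% at 20 µM, limit read from the data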;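 note: cells challenged with 10 nM apelin-13 agonist together with compound; plate controls were apelin-13 plus DMSO wells for no effect and DMSO wells lacking apelin-13 for full effect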
EBI2 antag: EBI2 (human) antagonism; 360,000 tested, 0.81% active; inhibition, % at 5 µM; P32249; EBI2 beta-arrestin recruitment, luminescence, 7a,25-OHC stimulated; in the data active = inhibition above about 38%;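 note: enzyme fragment complementation signal reports receptor beta-arrestin coupling in cells; 0% = agonist plus DMSO wells and 100% = wells without agonist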
CXCR6 block: inhibitors of human CXCR6 receptor; inhibition, % at 20 µM; AID 602244; 360,000 tested, 0.36% active; CHO-K1 PathHunter CXCR6 beta-arrestin, luminescence; in the data active = inhibition above about 34%, passing the limit was not always enough;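 note: antagonist mode with CXCL16 agonist at 10 nM final; 0% = 10 nM CXCL16 with DMSO and 100% = unstimulated wells without agonist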
Target sequence (O00574 whole entry, looked up): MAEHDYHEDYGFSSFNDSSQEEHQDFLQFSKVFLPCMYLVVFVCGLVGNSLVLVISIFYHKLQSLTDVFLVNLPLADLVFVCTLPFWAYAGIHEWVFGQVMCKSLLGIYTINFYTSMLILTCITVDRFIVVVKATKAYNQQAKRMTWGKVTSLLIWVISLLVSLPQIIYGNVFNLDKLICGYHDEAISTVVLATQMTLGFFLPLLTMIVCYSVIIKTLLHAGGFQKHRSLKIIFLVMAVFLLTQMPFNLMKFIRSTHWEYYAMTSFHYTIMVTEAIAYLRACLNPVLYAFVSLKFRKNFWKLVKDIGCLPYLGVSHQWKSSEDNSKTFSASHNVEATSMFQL
APJ ag: activates the human apelin receptor APJ | P35414 | CHO-K1 APJ PathHunter beta-arrestin, luminescence; 0% DMSO wells, 100% apelin | activation, % at 20 µM | 330,000 tested, 0.11% active;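 active = activation more than six SD over the plate average, tested at 20 µM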;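 note: 0% = DMSO alone and 100% = apelin-13 at 10 nM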
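Test system: CHO-K1 APJ beta-arrestin complementation cell line. Amount: cell density 1000 per well. Controls: DMSO negative, 10 nM Apelin-13 positive. Signal: luminescent beta-gal fragment complementation, chemiluminescent substrate. Read-out basis: agonist-driven arrestin binding to APJ. Timing: compound stimulation 90 min at 25 °C, detection 60 min.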
CCR6 antag: antagonists of human CCR6 receptor. P51684. CHO-K1 CCR6 PathHunter beta-arrestin, luminescence, CCL20-stimulated. inhibition, % at 20 µM. 340,000 tested, 0.49% active. AID 493098;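 active = compounds whose inhibition of the agonist-driven luminescence signal at 20 µM reaches about 50%, limit read from the data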;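 note: cells stimulated with CCL20 at 14 nM final; plate controls were DMSO with CCL20 for no effect and DMSO without agonist for full effect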
Target sequence (P51684 whole entry, looked up): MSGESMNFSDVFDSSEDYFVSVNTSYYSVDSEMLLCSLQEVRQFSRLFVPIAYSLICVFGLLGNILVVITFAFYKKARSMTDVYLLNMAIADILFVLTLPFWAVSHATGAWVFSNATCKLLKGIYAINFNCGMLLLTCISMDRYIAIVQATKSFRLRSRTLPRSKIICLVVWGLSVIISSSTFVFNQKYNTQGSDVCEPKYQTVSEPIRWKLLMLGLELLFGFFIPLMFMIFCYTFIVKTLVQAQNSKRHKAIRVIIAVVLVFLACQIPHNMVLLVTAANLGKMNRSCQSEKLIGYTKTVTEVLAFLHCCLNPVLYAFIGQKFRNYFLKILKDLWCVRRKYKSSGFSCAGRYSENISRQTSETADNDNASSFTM
EBI2 conf: confirmation of human EBI2 receptor antagonists. 2,400 tested, 29% active. EBI2 beta-arrestin luminescence, 7a,25-OHC antagonism. shares compounds with EBI2 antag. inhibition, % at 5 µM;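 active = inhibition of at least 50%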
EBI2 ag: activates EBI2, counter-screen for EBI2 antagonists; shares compounds with EBI2 antag; 2,400 tested, under 10 active; EBI2-expressing cells, agonist mode, luminescence, 60 min; 0% vehicle, 100% 7α,25-dihydroxycholesterol control; activation, % at 5 µM;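 active = activation of at least 50%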
bGal cs: inhibits E. coli beta-galactosidase, counter-screen for EBI2 antagonists; shares compounds with EBI2 antag; purified beta-galactosidase, luminescent Galacton Star, 15 min; inhibition, % at 5 µM; 2,400 tested, 1% active; AID 652176;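 active = replicate-average signal at least 3 plate SD below neutral wells, shown as high inhibition, flagging enzyme-inhibiting false positives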;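 note: 0% = DMSO wells with enzyme and 100% = wells lacking enzyme; higher means stronger loss of beta-gal luminescence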
Numbers without * were called inactive; nt = not tested or not shown.

SMILES | APJ antagonist | EBI2 antag | CXCR6 block | APJ ag | CCR6 antag | EBI2 conf | EBI2 ag | bGal cs
Cc1cc(C(C)(C)C)oc1C(=O)O | 2 | 2 | -4 | -3 | -9 | nt | nt | nt
O=C(COc1ccccc1)N1CCN(S(=O)(=O)c2ccc(Cl)cc2)CC1 | -2 | 49* | -6 | 3 | 8 | 35 | -1 | -4
COc1ccc(CNC(=O)/C=C/c2ccc(OCCCF)cc2)cc1OC | -4 | -2 | 6 | 3 | 6 | nt | nt | nt
COCCN=c1scc(-c2cccs2)n1/N=C(\C)c1ccco1 | 9 | -1 | 3 | -3 | 17 | nt | nt | nt
CC(=O)Nc1cc(-c2ccc(CO)cc2)cn2c(-c3cccc(C(F)(F)F)c3)cnc12 | nt | 46* | 5 | nt | nt | 24 | -1 | -9
O=C(CSc1nnc(-c2ccncc2)n1Cc1ccccc1)NCCc1ccccc1 | 21 | 53* | 12 | -2 | 11 | 40 | 0 | 9
COc1cccc(OCc2cc(C(=O)NCc3cnc4ccccn34)no2)c1 | 8 | -9 | -4 | -1 | 3 | nt | nt | nt
COc1ccc(S(=O)(=O)N2CCN(CC(O)COc3ccc(C#N)cc3)CC2)cc1OC (configuration not stated) | 4 | 13 | -10 | -3 | -6 | nt | nt | nt
CCCCCc1ccc(-c2cn(Cc3ccc(C(=O)c4ccccc4)cc3)nn2)cc1 | -5 | -10 | -4 | 0 | -3 | nt | nt | nt
COc1ccc(C2N(c3ccc(C)cc3)CCN2c2ccc(C)cc2)cc1O | -3 | 73* | 2 | -3 | 5 | 15 | 1 | 4
COc1ccc(-c2nc(N)ncc2-c2ccc(OC)c(OC)c2)c(O)c1 | 10 | 57* | 1 | -1 | 4 | 27 | 0 | -6
Cc1ccc2cc3cc(C(=O)N4CCN(Cc5ccccc5)CC4)sc3nc2c1 | -4 | 80* | 5 | -3 | 0 | 53* | 0 | -17
CCN(CC)c1ccc(NC(=O)/C=C\c2ccccc2Cl)cc1 | 9 | 49* | 13 | -2 | 24 | 47 | 1 | 12
Cc1ccc(CNC(=O)c2ccc(N3CCC4(CC3)CC(c3ccccc3)=NO4)c(N)c2)cc1 | 14 | 45* | -3 | 8 | -1 | 19 | -1 | -13
O=C1CC(c2ccc(F)cc2)CC2=C1C=Nc1ccccc1N2 (configuration not stated) | 29 | 81* | -7 | -5 | 2 | 43 | 1 | 7
C(=C\c1nccc2c1[nH]c1ccccc12)/c1ccccc1 | 6 | 55* | -10 | 0 | -20 | 35 | 2 | -2
O=C(OCc1cnc(Cl)s1)c1ccccc1Cl | 4 | -11 | -17 | 0 | 3 | nt | nt | nt
O=C(CN1CCN(S(=O)(=O)c2ccc(Br)cc2)CC1)N/N=C/c1ccc(Br)s1 | -3 | 65* | -4 | 0 | 9 | 44 | -1 | -10
O=C(Cc1cc(C(F)(F)F)cc(C(F)(F)F)c1)Nc1c(-c2ccccc2)[nH][nH]c1=O | nt | -5 | nt | nt | nt | nt | nt | nt
Cc1ccc(C)c(NC(=O)c2cc[n+](C)cc2)c1 | 12 | 1 | -2 | 2 | -14 | nt | nt | nt
COc1ccc(Cl)c(-c2cc(C(=O)Nc3ccc(F)cc3)[nH]n2)c1 | nt | 5 | -10 | nt | nt | nt | nt | nt
CC(=O)c1ccc(N2CCN(C(=O)c3cc4c(C)nc5ccccc5c4o3)CC2)cc1 | -13 | -2 | -19 | 4 | -2 | nt | nt | nt
Cc1cc(C)nc(NC(=O)Cc2ccc(Br)cc2)n1 | 9 | 2 | -5 | -1 | 2 | nt | nt | nt
CCOc1ccc(-c2nc(N)ncc2Oc2cccc(OC)c2)c(O)c1 | 1 | 47* | 2 | -1 | -3 | 38 | 2 | 4
Cc1cc(C)c(Cn2cnc(-c3ccc([N+](=O)[O-])cc3)c2)c(C)c1 | 13 | 42 | -4 | -6 | 9 | nt | nt | nt
SMILES | APJ antagonist | EBI2 antag | CXCR6 block | APJ ag | CCR6 antag | EBI2 conf | EBI2 ag | bGal cs
COc1cc2c(cc1OC)C(CNC(=O)C=Cc1cc(OC)c(OC)c(OC)c1)C2 (configuration not stated) | nt | 50* | -3 | nt | nt | 32 | 1 | 4
Cc1ccccc1N1CCN(C2CCCN(C(=O)c3csc(C(C)C)n3)C2)CC1 (configuration not stated) | -8 | 3 | 0 | -5 | 6 | nt | nt | nt
O=C(/C=C/c1ccc(F)cc1)N1CCN(c2ncccn2)CC1 | 10 | 93* | -3 | -1 | -2 | 78* | -1 | -5
CCOC(=O)CC1CCCCN1C(=O)CCCn1nnnc1CN1CCC(C)CC1 (configuration not stated) | 15 | 6 | -2 | 26 | 9 | nt | nt | nt
CC1(C)Cc2nc3nc(SCC(=O)NCCc4ccccc4)n(-c4ccccc4)c(=O)c3cc2CO1 | -3 | -3 | 4 | -1 | 8 | nt | nt | nt
O=C(NCCC1CCCCN1S(=O)(=O)c1ccc(F)cc1)C(=O)NCCN1CCOCC1 (configuration not stated) | 8 | -9 | -2 | 5 | 4 | nt | nt | nt
O=C(COc1ccc(-n2cnnn2)cc1)Nc1ccc(F)c(F)c1 | 2 | 0 | -4 | 0 | -2 | nt | nt | nt
Cc1ccc(/C=C\c2nccc3c2[nH]c2ccccc23)cc1 | -7 | 74* | -13 | -3 | -19 | 46 | -1 | -8
O=C(NCCc1ccccc1)c1oc2ccccc2c1COc1ccccc1 | nt | 45* | 12 | nt | 23 | 33 | 2 | -4
Cc1nn(-c2ccccc2)c(N)c1-c1ccccc1 | 8 | -1 | -1 | -1 | 5 | nt | nt | nt
CC(NC(=O)CN(c1cccc(C(F)(F)F)c1)S(=O)(=O)c1ccc(Cl)c([N+](=O)[O-])c1)c1ccccc1 (configuration not stated) | -24 | 48* | -7 | 0 | -25 | 40 | -1 | -11
CCCC(CCC)C(=O)Nc1ccc2c(c1)N(C(=O)CCN1CCN(C)CC1)c1ccccc1CC2 | 7 | 5 | 7 | -1 | 13 | nt | nt | nt
CCOC(=O)C1(Cc2cccc(OC)c2)CCN(Cc2cccn2-c2ccccn2)CC1 | -18 | 12 | 2 | -5 | 11 | nt | nt | nt
CC(C)(C)NC(=O)C(c1cccs1)N(C(=O)c1csnn1)c1ccccc1F (configuration not stated) | 9 | 5 | -2 | -4 | 7 | nt | nt | nt
O=C(NCc1ccc(Cl)cc1)C1CCN(S(=O)(=O)c2ccccc2)CC1 | -14 | 65* | -1 | -1 | -3 | 37 | 0 | 5
CCc1nc2ccc(C(=O)NCCOc3ccc(OC)cc3)cn2c1N(C)Cc1cccs1 | nt | 57* | 11 | nt | nt | 40 | 0 | -13
